For test [1], the system named is HT-29. In words: Cytotoxicity against human HT-29 cells assessed as cell viability at 25 uM after 72 hrs by MTS assay. The conditions noted are these: HT-29, 72 h.
Test [2] has as its system MCF7. The test is described as follows: Cytotoxicity against human MCF7 cells assessed as cell viability at 25 uM after 72 hrs by MTS assay. The conditions noted are these: MCF7, 72 h. Background: Tetrazolium assays rely on reduction of a dye to a coloured formazan, in cell work by metabolically active cells.
Test [3] concerns MCF7. In words: Cytotoxicity against human MCF7 cells at 25 uM after 72 hrs by MTS assay.
The next test relates to Nucleic Acid. The test is described as follows: Binding affinity to DNA by ethidium bromide staining-based FID assay. More on the design: concentration or dose not given beside the values.
Test [4] addresses DNA topoisomerase 2-alpha (Homo sapiens) (UniProt P11388). The test is described as follows: Inhibition of human recombinant DNA topoisomerase 2alpha-mediated DNA cleavage assessed as decrease in relaxation of supercoiled plasmid substrate DNA at 100 uM after 30 mins by agarose gel electrophoresis.
The subject of test [5] is HepG2. The test is described as follows: Cytotoxicity against human HepG2 cells assessed as cell viability at 25 uM after 24 hrs by MTS assay. In kind it is functional. Conditions: HepG2, 24 h, read-out: Activity.
The subject of test [6] is MCF7. In words: Cytotoxicity against human MCF7 cells after 72 hrs by MTS assay. The conditions noted are these: MCF7, 72 h.
Test [7] relates to HT-29. In words: Cytotoxicity against human HT-29 cells after 72 hrs by MTS assay. The conditions noted are these: HT-29, 72 h.
Test [8] concerns HT-29. The test is described as follows: Cytotoxicity against human HT-29 cells at 25 uM after 72 hrs by MTS assay.
Test [9] has as its target T1, DNA topoisomerase 1 (Homo sapiens) (UniProt P11387).
T1 sequence (whole entry): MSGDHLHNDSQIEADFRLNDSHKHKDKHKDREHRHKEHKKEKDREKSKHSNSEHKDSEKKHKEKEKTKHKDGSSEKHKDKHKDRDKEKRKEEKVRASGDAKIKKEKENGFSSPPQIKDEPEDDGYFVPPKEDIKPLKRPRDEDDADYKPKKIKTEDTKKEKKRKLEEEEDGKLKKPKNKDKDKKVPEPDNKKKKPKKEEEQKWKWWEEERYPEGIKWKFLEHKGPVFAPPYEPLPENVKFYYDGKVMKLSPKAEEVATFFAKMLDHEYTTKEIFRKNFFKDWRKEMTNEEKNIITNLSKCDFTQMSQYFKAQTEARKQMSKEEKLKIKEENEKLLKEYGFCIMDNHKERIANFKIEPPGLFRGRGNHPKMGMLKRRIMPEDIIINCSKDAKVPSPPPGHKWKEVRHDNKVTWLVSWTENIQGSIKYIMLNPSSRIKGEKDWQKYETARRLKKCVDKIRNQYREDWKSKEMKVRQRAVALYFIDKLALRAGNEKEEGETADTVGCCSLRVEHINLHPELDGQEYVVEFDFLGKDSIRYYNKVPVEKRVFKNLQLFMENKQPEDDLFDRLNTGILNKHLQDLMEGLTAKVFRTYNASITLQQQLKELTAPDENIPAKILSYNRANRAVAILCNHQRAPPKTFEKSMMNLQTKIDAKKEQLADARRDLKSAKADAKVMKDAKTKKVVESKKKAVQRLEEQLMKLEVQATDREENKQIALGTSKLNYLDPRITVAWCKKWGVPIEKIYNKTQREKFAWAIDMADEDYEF
The test is described as follows: Inhibition of human recombinant DNA topoisomerase 1-mediated DNA cleavage assessed as decrease in relaxation of supercoiled plasmid substrate DNA at 100 uM after 30 mins by agarose gel electrophoresis.

For test [10], the system named is HepG2. In words: Cytotoxicity against human HepG2 cells after 72 hrs by MTS assay. The conditions noted are these: HepG2, 72 h.
Test [11] concerns HepG2. In words: Cytotoxicity against human HepG2 cells at 25 uM after 72 hrs by MTS assay.
Test [12] deals with MCF7. In words: Cytotoxicity against human MCF7 cells assessed as cell viability at 100 uM after 72 hrs by MTS assay. Conditions: MCF7, 72 h.
In test [13] the target is T1, DNA topoisomerase 1 (Homo sapiens). In words: Induction of poisoning activity in human recombinant DNA topoisomerase 1 assessed as enhancement of in relaxation of supercoiled plasmid substrate DNA at 100 uM after 30 mins by agarose gel electrophoresis. The method in brief:
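In the topo I cleavage (poison) assay, the relaxation format was used with 6 units of enzyme for 30 min at 37 °C. Reactions were stopped with SDS, digested with proteinase K and CIA-extracted. DNA was run on 1% agarose with and without ethidium bromide. Poisoning was scored by the presence of the nicked open-circular band, referenced to camptothecin.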

Test [14] addresses DNA topoisomerase 2-alpha (Homo sapiens) (UniProt P11388). The test is described as follows: Induction of poisoning activity in human recombinant DNA topoisomerase 2alpha assessed as enhancement of in relaxation of supercoiled plasmid substrate DNA at 100 uM after 30 mins by agarose gel electrophoresis. The method in brief: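 For topo IIα cleavage, 0.25 µg supercoiled pRYG was incubated with 4 units of human topoisomerase IIα (p170) in Tris buffer with 2 mM ATP and 10 mM MgCl2 for 30 min at 37 °C. Workup was SDS stop, proteinase K, extraction and agarose electrophoresis. Poisoning was judged by appearance of a linear DNA band.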

For test [15], the system named is HepG2. In words: Cytotoxicity against human HepG2 cells assessed as cell viability at 100 uM after 72 hrs by MTS assay. Conditions: HepG2, 72 h.
The test system of test [16] is HT-29. The test is described as follows: Cytotoxicity against human HT-29 cells assessed as cell viability at 100 uM after 72 hrs by MTS assay. Conditions: HT-29, 72 h.
A short description of test [17]: Cytotoxicity against mouse NIH/3T3 cells after 3 days by MTS assay. Conditions: NIH3T3, 72 h. The test is classed as cell-based. The method in brief:
(§1)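 Non-tumour cells were CRL-7761 human skin, Vero monkey kidney (DMEM high glucose, 5% FBS, 10 mM HEPES) and NIH/3T3 mouse (DMEM, 10% calf serum). Cells were seeded, left 24 h, then switched to serum-free DMEM-F12 with albumin, transferrin and insulin, with or without compound. Exposure was 3 days at 37 °C.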

Test [18] in a line: Cytotoxicity against human CRL7761 cells after 3 days by MTS assay. Conditions: 72 h. The test is classed as cell-based. The method in brief: as §1
Another test has as its system Vero. The test is described as follows: Cytotoxicity against african green monkey Vero cells after 3 days by MTS assay. The test is classed as cell-based. The conditions noted are these: Chlorocebus sabaeus, 72 h. An outline of the steps: as §1
For test [19], the target named is DNA topoisomerase 2-alpha (Homo sapiens) (UniProt P11388). The test is described as follows: Inhibition of human recombinant DNA topoisomerase 2alpha-mediated DNA cleavage assessed as decrease in relaxation of supercoiled plasmid substrate DNA at 20 uM after 30 mins by agarose gel electrophoresis.
Sequence of DNA topoisomerase 2-alpha (Homo sapiens) (P11388 whole entry): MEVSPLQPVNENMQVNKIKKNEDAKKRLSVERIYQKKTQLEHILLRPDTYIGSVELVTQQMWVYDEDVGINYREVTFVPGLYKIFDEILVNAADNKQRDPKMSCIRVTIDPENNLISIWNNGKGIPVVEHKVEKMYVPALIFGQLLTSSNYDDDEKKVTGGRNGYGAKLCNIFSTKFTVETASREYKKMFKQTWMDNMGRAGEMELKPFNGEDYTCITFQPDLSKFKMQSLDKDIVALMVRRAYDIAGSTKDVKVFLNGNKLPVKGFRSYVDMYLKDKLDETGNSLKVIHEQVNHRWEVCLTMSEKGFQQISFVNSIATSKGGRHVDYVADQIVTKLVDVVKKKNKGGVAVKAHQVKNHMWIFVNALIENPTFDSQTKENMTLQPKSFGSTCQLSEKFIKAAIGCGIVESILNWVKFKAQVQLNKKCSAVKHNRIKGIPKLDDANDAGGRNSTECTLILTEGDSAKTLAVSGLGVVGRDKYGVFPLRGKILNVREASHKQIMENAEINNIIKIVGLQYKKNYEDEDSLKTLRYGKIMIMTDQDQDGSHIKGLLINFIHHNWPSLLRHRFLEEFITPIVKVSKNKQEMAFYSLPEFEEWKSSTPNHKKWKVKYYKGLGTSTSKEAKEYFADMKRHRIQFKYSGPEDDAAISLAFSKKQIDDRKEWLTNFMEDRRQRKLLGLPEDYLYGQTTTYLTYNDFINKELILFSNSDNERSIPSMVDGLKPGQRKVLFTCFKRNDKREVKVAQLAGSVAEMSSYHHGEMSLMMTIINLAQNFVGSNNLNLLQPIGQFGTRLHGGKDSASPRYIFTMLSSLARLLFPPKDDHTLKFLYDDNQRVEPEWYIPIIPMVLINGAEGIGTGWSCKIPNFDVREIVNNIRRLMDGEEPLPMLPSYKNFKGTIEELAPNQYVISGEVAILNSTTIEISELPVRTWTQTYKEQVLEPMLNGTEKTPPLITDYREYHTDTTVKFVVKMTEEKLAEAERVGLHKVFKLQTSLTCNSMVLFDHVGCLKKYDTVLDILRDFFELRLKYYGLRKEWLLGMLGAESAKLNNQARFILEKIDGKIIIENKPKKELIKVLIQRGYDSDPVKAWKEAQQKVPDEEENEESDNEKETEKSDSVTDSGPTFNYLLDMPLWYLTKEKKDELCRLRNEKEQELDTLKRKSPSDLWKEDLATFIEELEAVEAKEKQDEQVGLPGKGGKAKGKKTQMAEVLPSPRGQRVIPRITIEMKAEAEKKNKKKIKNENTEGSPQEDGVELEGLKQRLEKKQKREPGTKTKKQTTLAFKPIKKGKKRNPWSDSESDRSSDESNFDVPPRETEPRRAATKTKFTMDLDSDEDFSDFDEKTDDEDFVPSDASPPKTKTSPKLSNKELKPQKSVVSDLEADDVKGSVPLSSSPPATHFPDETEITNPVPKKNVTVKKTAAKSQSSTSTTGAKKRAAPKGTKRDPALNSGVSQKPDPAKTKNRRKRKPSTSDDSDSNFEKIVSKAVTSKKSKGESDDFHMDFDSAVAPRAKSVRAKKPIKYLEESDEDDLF

SMILES strings stand for the structures. Calls of active or inactive are those of the source. The calls are words filed in the database; no cut-off is given here.

In general, inhibition refers to how much of the control response was suppressed. By IC50 is commonly meant the point on the concentration scale where inhibition reaches its midpoint. As for `C[C@@H]1O[C@@H](OCC#Cc2c(-c3ccccc3)sc3ccccc23)C[C@H](N)[C@H]1O`, the viability at 25 µM with HT-29 [1] was less than 1%; with MCF7 [2], 2%; in the test on HepG2 [5] it was 2%. Moreover, the Activity in the test with MCF7 [3] turned out to be 100%; in the test with Nucleic Acid, 73.6%; in the test on HT-29 [8] it was 100%; with HepG2 [11], 100%. Besides, the inhibition in [4] worked out at 22.2%; in [9], 32.2%. Further, the IC50 in the test on MCF7 [6] was 15.8 µM; with HT-29 [7] it was 10.9 µM; with HepG2 [10] it was 17.2 µM.
On to `Ic1c(-c2ccccc2)sc2ccccc12`, for which the viability at 100 µM came to 111% in the test with MCF7 [12], 87% in the test with HepG2 [15] and 89% with HT-29 [16]. For the same molecule, the result in test [13] and in test [14] was inactive.
As to `C[C@@H]1O[C@@H](OCC#Cc2c(-c3ccccc3)oc3ccccc23)CC[C@@H]1N`, the viability at 25 µM with HT-29 [1], in the test with MCF7 [2] and with HepG2 [5] was less than 1% in each case. Also, the Activity was 100% in the test on MCF7 [3], 68.5% in the test with Nucleic Acid, 100% in the test with HT-29 [8] and 100% in the test with HepG2 [11]. The values for the inhibition in test [4] and in test [9] were 0% and 20.2%, respectively. In addition, the IC50 is 3.7 µM in test [17]; 10.3 µM with MCF7 [6]; 6.5 µM in the test on HT-29 [7]; greater than 25 µM in test [18]; 7.9 µM with HepG2 [10]; 10.9 µM in the test on Vero.
Turning to `C[C@@H]1O[C@@H](OCC#Cc2c(-c3ccccc3)sc3ccccc23)C[C@H](N)[C@@H]1O`, the viability at 25 µM in the test with HT-29 [1], with MCF7 [2] and in the test with HepG2 [5] was less than 1% each time. The Activity was 100% in the test with MCF7 [3], 67.5% in the test on Nucleic Acid, 100% with HT-29 [8] and 100% in the test with HepG2 [11]. Moreover, the results for the inhibition in test [4] and in [9] were 5.8% and 36.9%, respectively. Besides, the half-inhibitory concentration (IC50) was 5.7 µM in [17]; 7.1 µM with MCF7 [6]; 2.6 µM in the test on HT-29 [7]; 22.2 µM in test [18]; 6 µM in the test with HepG2 [10]; 9.4 µM with Vero.
For `C[C@@H]1O[C@@H](OCC#Cc2c(-c3ccccc3)[nH]c3ccccc23)C[C@H](N)[C@H]1O`, the inhibition entry in [19] is “inactive”. Moreover, the figures for the viability at 25 µM in the test on HT-29 [1], in the test on MCF7 [2] and in the test with HepG2 [5] were 7%, 2% and less than 1%, respectively. For the same molecule, the Activity amounted to 100% in the test with MCF7 [3], 76.5% in the test with Nucleic Acid and 100% in the test on HepG2 [11]. Moreover, the inhibition in [4] is 55.5%; in test [9] it was 8.2%. Moreover, the results for the IC50 with MCF7 [6], with HT-29 [7] and in the test on HepG2 [10] were 17.3 µM, 19.3 µM and 16.2 µM, respectively.
As to `CC[C@@]1(O)C(=O)OCc2c1cc1n(c2=O)Cc2cc3ccccc3nc2-1`, the outcome in [13] and in [14] was inactive.
Turning to `C[C@@H]1O[C@@H](OCC#Cc2c(-c3ccccc3)[nH]c3ccccc23)CC[C@@H]1N`, the viability at 25 µM in the test on HT-29 [1], with MCF7 [2] and in the test on HepG2 [5] was less than 1% each time. For the same molecule, the Activity in the test on MCF7 [3] is 100%; in the test with Nucleic Acid, 78.4%; with HT-29 [8] it was 100%; with HepG2 [11], 100%. The values for the inhibition in test [4] and in test [9] were 39.5% and 4%, respectively. In addition, the IC50 in [17] came out at 14.7 µM; with MCF7 [6], 10.8 µM; in the test on HT-29 [7], 9.2 µM; in [18], 24 µM; with HepG2 [10] it was 11.4 µM; with Vero, 20.5 µM.
Take `C[C@@H]1O[C@@H](OCC#Cc2c(-c3ccccc3)oc3ccccc23)C[C@H](N)[C@H]1O`: the viability at 25 µM in the test with HT-29 [1], in the test on MCF7 [2] and in the test on HepG2 [5] was less than 1% each time. Moreover, the Activity came out at 100% in the test with MCF7 [3], 50.5% in the test on Nucleic Acid, 100% in the test on HT-29 [8] and 100% with HepG2 [11]. In addition, the inhibition in test [4] turned out to be 5.5%; in test [9] it was 25.5%. The IC50 is 6.5 µM in test [17]; 5.4 µM in the test with MCF7 [6]; 6.5 µM with HT-29 [7]; greater than 25 µM in test [18]; 7.7 µM in the test on HepG2 [10]; 10.6 µM in the test on Vero.
Regarding `C[C@@H]1O[C@@H](OCC#Cc2c(-c3ccccc3)[nH]c3ccccc23)C[C@H](N)[C@@H]1O`, the viability at 25 µM with HT-29 [1], in the test on MCF7 [2] and in the test on HepG2 [5] was less than 1% in each case. Further, the Activity in the test with MCF7 [3] came out at 100%; in the test on Nucleic Acid it was 76.7%; in the test on HT-29 [8], 100%; in the test on HepG2 [11], 100%. Further, the inhibition in test [4] was found to be 7.1%; in [9], 8.8%. Also, the values for the concentration for half-maximal inhibition (IC50) in the test on MCF7 [6], in the test on HT-29 [7] and in the test with HepG2 [10] were 15.9 µM, 14 µM and 12.9 µM, respectively.
`C[C@@H]1O[C@@H](OCC#Cc2c(-c3ccccc3)sc3ccccc23)CC[C@@H]1N`: the viability at 25 µM in the test with HT-29 [1], with MCF7 [2] and with HepG2 [5] was less than 1% in each case. For the same molecule, the Activity in the test with MCF7 [3] stood at 100%; in the test with Nucleic Acid it was 79.9%; in the test with HT-29 [8] it was 100%; with HepG2 [11], 100%. The figures for the inhibition in test [4] and in [9] were 16.4% and 7.9%, respectively. Also, the 50% inhibitory concentration (IC50) in [17] was 9.8 µM; with MCF7 [6], 7.1 µM; in the test with HT-29 [7], 5.9 µM; in [18], greater than 25 µM; in the test with HepG2 [10], 8.8 µM; with Vero, 18.1 µM.

The values are drawn from ChEMBL document CHEMBL1641417, “Cytotoxicity and topoisomerase I/II inhibition of glycosylated 2-phenyl-indoles, 2-phenyl-benzo[b]thiophenes and 2-phenyl-benzo[b]furans” (Bioorg Med Chem, 2011).
